The record followed here is ChEMBL document CHEMBL1800018, “Discovery of a series of imidazo[4,5-b]pyridines with dual activity at angiotensin II type 1 receptor and peroxisome proliferator-activated receptor-γ” (J Med Chem, 2011).

What is called EC50 is the midpoint of the concentration-response curve. By IC50 is commonly meant the concentration needed to halve the response being measured. A low value points to higher potency.

Calls of active or inactive are those of the source. The calls are words filed in the database; no cut-off is given here. Some results are limits rather than exact numbers.

The target in experiment [1] is T1, Peroxisome proliferator-activated receptor gamma (Homo sapiens, UniProt P37231).
T1 sequence (P37231 whole entry): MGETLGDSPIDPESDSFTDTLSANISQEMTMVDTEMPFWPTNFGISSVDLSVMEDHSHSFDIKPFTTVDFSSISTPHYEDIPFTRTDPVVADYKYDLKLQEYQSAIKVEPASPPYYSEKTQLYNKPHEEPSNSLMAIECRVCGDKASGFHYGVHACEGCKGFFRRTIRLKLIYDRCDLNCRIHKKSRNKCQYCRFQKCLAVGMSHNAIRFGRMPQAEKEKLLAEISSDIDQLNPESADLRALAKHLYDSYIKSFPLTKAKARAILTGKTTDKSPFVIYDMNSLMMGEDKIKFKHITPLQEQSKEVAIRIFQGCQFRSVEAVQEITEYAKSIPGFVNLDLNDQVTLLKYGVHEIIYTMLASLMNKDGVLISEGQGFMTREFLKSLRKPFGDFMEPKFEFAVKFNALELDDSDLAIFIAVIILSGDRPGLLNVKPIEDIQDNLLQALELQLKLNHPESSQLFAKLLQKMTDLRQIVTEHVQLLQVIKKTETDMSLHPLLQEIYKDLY
Kind of experiment: Partial agonist activity at human PPARgamma-LBD/Gal4 DNA binding domain by transactivation assay.

The target in experiment [2] is T2, Type-1 angiotensin II receptor (Homo sapiens, UniProt P30556).
T2 sequence (P30556 whole entry): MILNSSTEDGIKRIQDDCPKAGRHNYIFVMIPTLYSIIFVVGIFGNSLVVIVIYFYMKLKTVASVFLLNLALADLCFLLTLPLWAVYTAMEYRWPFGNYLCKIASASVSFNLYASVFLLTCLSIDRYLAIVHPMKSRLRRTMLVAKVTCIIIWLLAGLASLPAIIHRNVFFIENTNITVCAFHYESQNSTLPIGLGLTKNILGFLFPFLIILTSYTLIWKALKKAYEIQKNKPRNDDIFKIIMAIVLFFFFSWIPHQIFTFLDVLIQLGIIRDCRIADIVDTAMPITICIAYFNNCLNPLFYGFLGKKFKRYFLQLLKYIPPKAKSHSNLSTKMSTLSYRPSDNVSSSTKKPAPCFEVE
Kind of experiment: Displacement of [125I]Tyr4-Sar1,Ile8-Angiotensin II from human Angiotensin 1 receptor after 60 mins by scintillation counting. (In general: Displacement assays read how much labelled ligand stays bound in the presence of the test substance.)

The test system of experiment [3] is Rattus norvegicus. Kind of experiment: Antidiabetic activity in ZDF rat assessed as triglyceride level at 100 mg/kg, po QD for 40 days (reference value: 618+/-52 mg/dL). Format: functional.
The subject of experiment [4] is Rattus norvegicus. Nature of the experiment: Antidiabetic activity in ZDF rat assessed as body weight gain at 100 mg/kg, po QD for 40 days measured on day 32 (reference value: 133+/-9 g). Format: functional, organism-based. Also noted: dose 100 mg/kg.
Experiment [5] concerns Rattus norvegicus. Kind of experiment: Antidiabetic activity in ZDF rat assessed as blood glucose level at 100 mg/kg, po QD for 40 days (reference value: 771+/-60 mg/dL). The class given is functional.
Experiment [6] deals with Rattus norvegicus. Kind of experiment: Antidiabetic activity in ZDF rat assessed as adiponectin level at 100 mg/kg, po QD for 40 days (reference value: 11.9+/-1.5 ug/ml). Format: functional.
Experiment [7] relates to Rattus norvegicus. Nature of the experiment: Antidiabetic activity in ZDF rat assessed as body weight gain at 100 mg/kg, po QD for 40 days (reference value: 133+/-9 g). Format: functional. Put shortly: (§1)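 Male ZDF rats, starting at about 6 weeks old, were dosed orally once daily for 40 days in 1.5% CMC/0.2% Tween 20 suspension, n = 8/group. Body weight was followed over the study. Gain was calculated per animal from day 0 to day 40 and compared with vehicle and pioglitazone (3 mg/kg) groups. Data are mean ± SEM.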

The subject of experiment [8] is Rattus norvegicus. Nature of the experiment: Antidiabetic activity in ZDF rat assessed as blood glucose level at 3 mg/kg, po QD for 40 days (reference value: 771+/-60 mg/dL). The class given is functional.
In experiment [9] the test system is Rattus norvegicus. Nature of the experiment: Antidiabetic activity in ZDF rat assessed as triglyceride level at 3 mg/kg, po QD for 40 days (reference value: 618+/-52 mg/dL). Format: functional.
Experiment [10] has as its system Rattus norvegicus. Kind of experiment: Antidiabetic activity in ZDF rat assessed as body weight gain at 3 mg/kg, po QD for 40 days measured on day 6 (reference value: 133+/-9 g). The class given is functional, organism-based. The arrangement: dose 3 mg/kg.
The subject of experiment [11] is Rattus norvegicus. Nature of the experiment: Antidiabetic activity in ZDF rat assessed as body weight gain at 3 mg/kg, po QD for 40 days (reference value: 133+/-9 g). The class given is functional. The gist of the method:
as §1

The subject of experiment [12] is Rattus norvegicus. Nature of the experiment: Antidiabetic activity in ZDF rat assessed as adiponectin level at 3 mg/kg, po QD for 40 days (reference value: 11.9+/-1.5 ug/ml). The class given is functional.

Molecule `CCc1nc2c(C)c(C)c(C)nc2n1[C@H]1CCc2cc(-c3ccccc3-c3nnn[nH]3)ccc21` had an EC50 in [1] of 1820 nM. Moreover, in experiment [2], the IC50 was 202 nM.

In the case of `CCc1cc(C)c2nc(C(C)C)n([C@H]3CCc4cc(-c5ccccc5-c5nnn[nH]5)ccc43)c2n1`, the EC50 in [1] turned out to be 264 nM. The same molecule displayed an IC50 in [2] of 16.9 nM.

`CCc1cc(C)c2nc(CC)n([C@H]3CCc4cc(-c5ccccc5-c5nnn[nH]5)ccc43)c2n1`: the EC50 in [1] stood at 494 nM. Also, the IC50 in experiment [2] came out at 6.8 nM.

In the case of `CCc1nc2c(C)cc(CC(C)C)nc2n1[C@H]1CCc2cc(-c3ccccc3C(=O)O)ccc21`, it took 175 nM to reach a half-maximal effect in experiment [1] (EC50). Moreover, in experiment [2], the IC50 amounted to 10.5 nM.

Regarding `CCCc1nc2c(C)cc(-c3nc4ccccc4n3C)cc2n1Cc1ccc(-c2ccccc2C(=O)O)cc1`, the Activity in the experiment with Rattus norvegicus [3] was determined as 935 mg/dL; in the experiment on Rattus norvegicus [5], 510 mg/dL; in the experiment with Rattus norvegicus [6], 13.2 µg/mL; with Rattus norvegicus [7] it was 157 g. Also, in the experiment on Rattus norvegicus [4], the outcome was Active. In addition, the EC50 in [1] was 1520 nM.

For `CCc1nc2c(C)cc(C)nc2n1Cc1ccc(-c2ccccc2-c2nnn[nH]2)cc1` [L-158809], the EC50 in experiment [1] was more than 20000 nM.

In experiment [1], `CCc1nc2c(C)cc(C)nc2n1[C@H]1CCc2cc(-c3ccccc3-c3nnn[nH]3)ccc21` gave an EC50 of 591 nM. Also, in experiment [2], the IC50 came to 7.6 nM.

`CCCCc1nc2c(C)cc(C)nc2n1C1CCc2cc(-c3ccccc3-c3nn[nH]n3)ccc21` (racemic): a half-maximal effect in experiment [1] (EC50) was put at 2200 nM. For the same molecule, the IC50 in experiment [2] was 238 nM.

Molecule `CCCc1nc2c(C)cc(C)nc2n1[C@H]1CCc2cc(-c3ccccc3-c3nnn[nH]3)ccc21` came in with an EC50 in experiment [1] of 1320 nM. The IC50 in experiment [2] is 13.3 nM.

Consider `Cc1cc(C)c2nc(C(C)C)n([C@H]3CCc4cc(-c5ccccc5-c5nnn[nH]5)ccc43)c2n1`, for which the EC50 in experiment [1] came to 295 nM. Also, the IC50 in [2] worked out at 10.2 nM.

In [1], `CCc1nc2c(CC(C)C)cc(C)nc2n1[C@H]1CCc2cc(-c3ccccc3-c3nnn[nH]3)ccc21` yielded a half-maximal effective concentration (EC50) of 165 nM. In [2], this molecule registered an IC50 of 748 nM.

In [1], `Cc1cc(CC(C)C)nc2c1nc(C(C)C)n2[C@H]1CCc2cc(-c3ccccc3-c3nnn[nH]3)ccc21` yielded an EC50 of 89 nM. In [2], this molecule came in with an IC50 of 3.5 nM.

As for `CCc1nc2c(C)cc(C)nc2n1C1CCc2cc(-c3ccccc3-c3nn[nH]n3)ccc21` (racemic), in experiment [1], the response was half-maximal at 574 nM (EC50). Further, the IC50 in experiment [2] amounted to 96 nM.

Consider `CCc1ccc(CCOc2ccc(CC3SC(=O)NC3=O)cc2)nc1` (stereo unspecified) [PIOGLITAZONE], for which the Activity in the experiment with Rattus norvegicus [8] is 118 mg/dL; in the experiment with Rattus norvegicus [9], 316 mg/dL; in the experiment on Rattus norvegicus [11], 269 g; with Rattus norvegicus [12], 30.5 µg/mL. The outcome in the experiment on Rattus norvegicus [10] was Active.

As to `CCc1c(C)nc2c(nc(CC)n2[C@H]2CCc3cc(-c4ccccc4-c4nnn[nH]4)ccc32)c1C`, the EC50 in experiment [1] came out at 1340 nM. Besides, the IC50 in experiment [2] was 15.7 nM.

Regarding `Cc1cc(C)c2nc(C3CC3)n([C@H]3CCc4cc(-c5ccccc5-c5nnn[nH]5)ccc43)c2n1`, the EC50 in experiment [1] came out at 762 nM. The molecule also returned an IC50 in [2] of 8.2 nM.

`CCc1nc2c(C)cc(Cc3ccccc3)nc2n1[C@H]1CCc2cc(-c3ccccc3-c3nnn[nH]3)ccc21` showed an IC50 in experiment [2] of 5.2 nM.

As to `CCc1nc2c(C)cc(C)nc2n1[C@@H]1CCc2cc(-c3ccccc3-c3nnn[nH]3)ccc21`, in experiment [1], the EC50 is 2620 nM. The IC50 in experiment [2] was determined as 661 nM.
